Measles CPE – protection of cells from measles virus | 1.5% of 140,000 active | protection (pct of control), % at 4 µM | AID 841 | Measles virus-infected cells, CPE protection, absorbance; in the data active means protection mostly above about 24%, no sharp cut-off; inactive means mostly below about 26%
Rev-RRE block – HIV Rev-RRE protein-RNA interaction inhibition. P05866. Rev peptide-RRE RNA binding, FRET. inhibition, % at 8 µM. 0.79% of 97,000 active. AID 704;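 active means inhibition above the screen-wide mean plus 3 SD, cut at about 35% in these data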;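 further: 0% = median DMSO wells and 100% = median Neomycin B control wells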
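Assay system: Labelled RRE RNA duplex and labelled Rev peptide | Times: 5 min preincubation and 15 min binding, 25 °C | Detection: FRET, ex 480 nm, em 540 and 671 nm | Evaluation: % inhibition of FRET ratio versus controls | Benchmarks: DMSO wells as 0% and neomycin B wells as 100% inhibition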
Cav3 T inh – inhibitors of human Cav3.2 T-type calcium channel; Cav3.2-expressing cells, Fluo-4 calcium fluorescence FDSS; stronger effect = lower value; B-score at 10 µM; AID 449739; 4% of 100,000 active;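 active means single-dose well whose peak fluorescence ratio is a statistical outlier from its plate by either plate-standardised score or position-corrected B-score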
Target sequence (O95180 whole entry, looked up): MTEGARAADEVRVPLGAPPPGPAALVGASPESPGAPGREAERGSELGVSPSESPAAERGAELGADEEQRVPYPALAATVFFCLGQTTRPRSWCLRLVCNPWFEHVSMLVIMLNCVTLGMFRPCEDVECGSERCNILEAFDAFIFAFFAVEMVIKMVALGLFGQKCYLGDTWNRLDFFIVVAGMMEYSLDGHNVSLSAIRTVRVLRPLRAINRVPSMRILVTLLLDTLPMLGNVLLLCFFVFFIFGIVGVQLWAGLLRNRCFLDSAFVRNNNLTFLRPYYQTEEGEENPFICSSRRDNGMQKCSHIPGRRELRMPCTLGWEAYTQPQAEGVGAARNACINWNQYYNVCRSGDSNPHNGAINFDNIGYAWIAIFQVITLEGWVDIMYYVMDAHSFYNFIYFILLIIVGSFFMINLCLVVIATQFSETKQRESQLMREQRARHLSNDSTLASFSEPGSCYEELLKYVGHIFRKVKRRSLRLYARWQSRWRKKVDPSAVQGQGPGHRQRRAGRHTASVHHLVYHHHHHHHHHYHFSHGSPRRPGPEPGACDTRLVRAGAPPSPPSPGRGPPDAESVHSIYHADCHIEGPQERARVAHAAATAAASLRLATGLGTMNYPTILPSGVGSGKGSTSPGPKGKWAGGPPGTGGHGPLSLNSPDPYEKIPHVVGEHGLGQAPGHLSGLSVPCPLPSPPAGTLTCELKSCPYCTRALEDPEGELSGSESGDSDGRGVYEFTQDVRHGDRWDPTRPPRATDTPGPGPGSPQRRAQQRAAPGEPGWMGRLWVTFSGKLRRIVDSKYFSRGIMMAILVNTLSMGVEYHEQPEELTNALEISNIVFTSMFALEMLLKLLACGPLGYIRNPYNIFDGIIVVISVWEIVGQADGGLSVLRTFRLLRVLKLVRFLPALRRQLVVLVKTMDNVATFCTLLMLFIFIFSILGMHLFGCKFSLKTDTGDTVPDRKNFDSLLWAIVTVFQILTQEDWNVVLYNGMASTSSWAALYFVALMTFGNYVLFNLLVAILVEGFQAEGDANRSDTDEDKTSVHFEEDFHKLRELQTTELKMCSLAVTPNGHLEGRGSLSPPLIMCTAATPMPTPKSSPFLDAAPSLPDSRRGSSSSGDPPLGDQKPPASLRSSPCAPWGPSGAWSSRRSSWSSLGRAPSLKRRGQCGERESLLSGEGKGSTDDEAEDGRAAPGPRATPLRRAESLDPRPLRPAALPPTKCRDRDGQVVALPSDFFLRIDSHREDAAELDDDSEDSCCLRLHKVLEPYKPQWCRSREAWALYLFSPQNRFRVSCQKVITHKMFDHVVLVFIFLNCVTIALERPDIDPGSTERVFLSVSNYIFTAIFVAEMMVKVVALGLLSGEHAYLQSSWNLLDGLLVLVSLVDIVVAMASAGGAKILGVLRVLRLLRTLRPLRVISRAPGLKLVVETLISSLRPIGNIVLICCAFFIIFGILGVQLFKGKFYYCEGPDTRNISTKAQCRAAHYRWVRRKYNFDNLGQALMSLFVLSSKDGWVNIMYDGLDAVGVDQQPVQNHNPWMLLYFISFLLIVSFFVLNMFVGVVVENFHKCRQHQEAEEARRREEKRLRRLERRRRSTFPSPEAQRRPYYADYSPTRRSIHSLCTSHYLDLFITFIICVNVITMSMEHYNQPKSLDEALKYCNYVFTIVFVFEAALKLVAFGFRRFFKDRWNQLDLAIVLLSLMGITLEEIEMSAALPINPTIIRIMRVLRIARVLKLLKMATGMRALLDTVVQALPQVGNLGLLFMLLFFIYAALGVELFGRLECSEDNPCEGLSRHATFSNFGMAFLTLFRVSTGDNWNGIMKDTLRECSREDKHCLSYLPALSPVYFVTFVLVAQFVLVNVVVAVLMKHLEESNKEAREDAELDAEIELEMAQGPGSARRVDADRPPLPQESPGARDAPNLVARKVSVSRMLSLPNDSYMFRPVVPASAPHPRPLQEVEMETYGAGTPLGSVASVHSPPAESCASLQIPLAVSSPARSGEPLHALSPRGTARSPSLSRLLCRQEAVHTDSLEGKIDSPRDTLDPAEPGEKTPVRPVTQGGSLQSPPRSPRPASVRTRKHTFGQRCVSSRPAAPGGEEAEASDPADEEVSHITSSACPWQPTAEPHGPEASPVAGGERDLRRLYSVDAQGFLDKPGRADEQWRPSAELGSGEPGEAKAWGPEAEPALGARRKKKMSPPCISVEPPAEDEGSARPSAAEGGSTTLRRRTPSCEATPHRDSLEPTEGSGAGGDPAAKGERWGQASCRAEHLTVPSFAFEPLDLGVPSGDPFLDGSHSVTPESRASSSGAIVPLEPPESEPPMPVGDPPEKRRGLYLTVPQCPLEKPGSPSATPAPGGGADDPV
Pyk2 oligo antag – blocks oligomerization of human Pyk2 in cells | z-score (the deposit names both 25 µM and 10 µM) | Q293 cells, Pyk2 FERM NanoBiT luminescence; stronger effect = lower value | Q14289 | 0.83% of 99,000 active | AID 1347419;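 active means Z-score of -3 or lower, scaled per plate to the spread of control and sample wells; inactive means z-score above -3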;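 further: negative z-score means lost luminescence so less FERM oligomerization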
DAT uptake mod – changed human dopamine transporter uptake under cocaine IC80 | LLC-PK1 hDAT cells, [14C]-dopamine uptake with cocaine IC80; actives deviate in either direction | B-score at 10 µM | 1.3% of 110,000 active | AID 449768;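 active means Z score or B-score, a plate-position-corrected score, falls beyond the plate's 99.7% confidence bounds, in either direction; inactive means both scores lie inside the 99.7% bounds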;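 further: scored against the spread of the other compound wells on the same plate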
Phagocytosis inh – macrophage phagocytosis inhibition | J774A.1 macrophage IgG-bead phagocytosis, imaging | inhibition, % at 5 µM | 0.07% of 110,000 active;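 active means inhibition above the mean of the plate negative controls plus 5 SD, cut at about 13% in these data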;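 further: phagocytic index as fraction of beads internalized from green versus red external bead signal; plate controls were DMSO negative control for no effect and cytochalasin-D positive control for full effect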
An asterisk follows results filed as active; nt = no result given; [ ] = remark or other dose. Rows were chosen to be rich in hits. Some 5.9% of all compounds tested hit in one or more screens of this group.

SMILES	Measles CPE	Rev-RRE block	Cav3 T inh	Pyk2 oligo antag	DAT uptake mod	Phagocytosis inh
COc1cccc(OCC(=O)N(Cc2nc(-c3ccc(Cl)cc3)no2)C(C)C)c1	2	4	-2.6	nt	-0.052	1
COc1ccc2c(c1)c1nc3ccccc3nc1n2CCn1c(=O)oc2ccccc21	8	9	0.12	-0.25	-1.1	0
O=C1C2ON(c3ccccc3)C(c3cccnc3)C2C(=O)N1c1ccccc1 (configuration not stated)	10	nt	nt	-0.2	0.52	nt
CCN(Cc1ccccc1)C(=O)CCc1nc(-c2ccc(C)cc2)no1	9	10	-7.5*	-1.1	0.016	1
CCN(CC)C(=O)CSc1nc(O)c(Cc2ccccc2)c(=O)n1-c1ccccc1	10	0	-0.26	-0.19	-0.37	nt
CC(=O)Nc1ccc(Cl)cc1C1COC(=O)C1=N (configuration not stated)	25	nt	nt	nt	nt	-1
Cc1cccc(N(CC(O)CON=C2c3ccccc3-c3ccccc32)S(C)(=O)=O)c1 (configuration not stated)	8	10	-0.31	-1.9	0.022	1
CC(=O)Nc1ccc(-c2nnc(SCc3ccccc3C#N)n2C)cc1	24*	4	0.4	-0.1	-0.28	-2
COc1cccc(C(=O)Nc2ccc(S(=O)(=O)Nc3nccc(C)n3)cc2)c1	30*	nt	nt	nt	nt	-1
Cc1onc(-c2ccccc2)c1C(=O)Nc1nc2c(s1)CCCC2	3	15	0.059	-3.4*	-0.05	-2
COc1cccc(-c2nc(CS(=O)(=O)CC(=O)N3CCc4ccccc4C3)c(C)o2)c1	8	nt	-4.8*	nt	-0.32	-1
Cc1cc(=O)[nH]c(SCC(=O)N2CCCc3ccccc32)n1	16	8	1	1.3	-0.45	nt
O=C(Nc1cccc(C(=O)N2CCOCC2)c1)c1cncc(Br)c1	38*	4	0.25	0.1	0.32	-1
O=C(O)CCc1ccc(-c2cccs2)n1NC(=O)c1ccc(Cl)cc1	8	-4	-0.11	-0.73	-0.8	79*
CC1CCc2cccc3c2N1c1cc(C#N)c(C#N)cc1O3 (configuration not stated)	0	40*	-3.6*	-1.4	-0.29	nt
O=C(Nc1ccc(C(F)(F)F)cc1Cl)c1ccc(Cn2cc(Br)cn2)o1	6	18	-3.2	1.3	-0.036	0
CCN(CC)C(=O)CSc1nc2ccccc2c(=O)n1-c1ccccc1OC	19	5	1.6	-0.73	1.9*	0
COC(=O)c1ccccc1N1C(=O)C2C(C1=O)C1C=CC2C12CC2 (configuration not stated)	10	-1	0.79	0.65	-1.4	nt
O=C(Nc1nccs1)c1ccc(-c2ccc(Cl)cc2Cl)o1	4	nt	nt	nt	nt	-7
CCc1ccc(NC(=O)CCc2nc3cccnc3n2Cc2ccc(OC)cc2)cc1	14	2	-6.9*	-1.1	0.18	nt
CCOc1ccc(-c2cc3nc(C4CCN(C(=O)OC(C)(C)C)CC4)c(C(=O)O)cn3n2)cc1	10	-1	-0.77	1.4	3.4*	0
CC(=O)Nc1ccc2nc(C)n(Cc3ccc(Cl)cc3)c(=O)c2c1	20	7	0.33	-0.03	0.097	nt
Cc1cc(NC(=O)CCC(=O)N(Cc2cccs2)C(C(=O)NC2CCCC2)c2ccccc2)no1 (configuration not stated)	7	6	-8.7*	-0.9	0.089	nt
COC(=O)C1=C(N)Oc2cc(C)n(Cc3ccccc3)c(=O)c2C1c1ccccc1 (configuration not stated)	7	1	-2.6	-3*	-0.49	-1
COc1ccc(OC)c(C2=NOC(C(=O)N3CCCc4ccccc43)C2)c1 (configuration not stated)	52*	21	-0.7	-1.3	-0.092	nt
SMILES	Measles CPE	Rev-RRE block	Cav3 T inh	Pyk2 oligo antag	DAT uptake mod	Phagocytosis inh
O=C(c1ccccn1)N(Cc1cc2ccccc2[nH]c1=O)C1CCCCC1	19	-1	-0.1	0.35	2.9*	0
CCC(CC)NC(=O)COC(=O)c1ccc(NS(=O)(=O)c2ccc3c(c2)OCCO3)cc1	7	5	nt	0.3	nt	0
COC(=O)c1c(C)oc2ccc(NS(=O)(=O)c3cccs3)cc12	22	12	-4.9*	-1.2	0.023	1
Cc1ccc(C)n1-n1c(C)nc2sc3c(c2c1=O)CCCCC3	3	2	-5.6*	0.56	-0.42	-6
COc1ccc(/C(O)=C2\C(=O)C(=O)N(c3cc(C)on3)C2c2ccc(OC)c(OC)c2)cc1OC (configuration not stated)	6	2	0.38	-0.7	-0.43	nt
Cc1ccc(CNC(=O)CCC(=O)c2cccs2)cc1	60*	0	0.46	0.17	0.024	0
CC(CC(=O)Nc1nc2ccccc2[nH]1)c1ccccc1 (configuration not stated)	21	4	-5.7*	-0.94	-0.88	0
COc1ccc(-n2c(Cc3cccn3C)nnc2SCC(=O)NCc2ccccc2Cl)cc1	6	nt	0.27	nt	1.3	0
O=C(CC(c1cccs1)S(=O)(=O)c1ccccc1)c1ccc(F)cc1 (configuration not stated)	4	nt	nt	nt	nt	-15
Cn1c(=O)n(Cc2ccc(F)cc2)c(=O)c2c1nc1n2CCCN1C1CCCCC1	17	6	-4.9*	-0.95	0.05	0
COc1c(Cl)cc(Cl)cc1C(=O)n1nc(C)cc1C	12	6	0.0035	-0.23	0.054	nt
COc1ccc(C(=O)Cn2nnc(-c3ccccc3NC(=O)C3CCCCC3)n2)cc1	32*	32	0.15	-1.5	0.14	nt
O=C(CN1CCC(n2nnc3ccccc32)CC1)Nc1ccc2c(c1)CCC2	2	13	-2.4	-0.05	3.1*	0
N=C1C(c2ccccc2)=C(O)CN1c1cccc(S(=O)(=O)Nc2cccc(C(F)(F)F)c2)c1	25	nt	nt	nt	nt	-8
Nc1nc(SCC(=O)NCc2ccccc2)[nH]c(=O)c1NC(=O)c1ccccc1F	4	nt	nt	nt	nt	-7
Cc1cccc(-[n+]2c(C)cc(C)c3c(=O)[nH]c(=O)[nH]c32)c1	6	nt	nt	0.02	nt	-8
Cc1ccc(S(=O)(=O)c2nc(-c3ccccc3)oc2NCc2cccnc2)cc1	23	12	-5.3*	-1.7	1.6	0
COc1cc(C)c(S(=O)(=O)n2ccc(C)n2)cc1C	1	6	-2.1	0.6	-0.27	0
Cc1ccc(-n2c(=O)[nH]cc(C(=O)Nc3ccc4c(c3)OCCO4)c2=O)cc1	7	-1	-0.049	-3.1*	0.75	nt
